# RanGTP-Imp inh = disruptors of Ran-importin-beta complex formation – biochemical, FRET, CFP-Ran, YFP-importin-beta, homogeneous, primary screen | cell-free CFP-Ran/YFP-importin-beta FRET ratio | inhibition, % (concentration not given with the values) | actives 1.1% (n = 300,000) | AID 2216;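 active = more than half of the replicate wells show a fall in the fluorescence ratio signal beyond about 16%, limit read from the data, passing the limit was not always enough; inconclusive = exactly half of the replicate wells pass the set limit; inactive = fewer than half of replicates pass the limit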;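 note: 0% = DMSO wells and 100% = Ran loaded with GDP instead of GTP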
# Calpain2 inh = inhibitors of pig calpain II; purified calpain II, fluorogenic peptide substrate, 30 min; inhibition, % at 16 µM; actives 0.37% (n = 220,000);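 active = inhibition above about 50%, limit read from the data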
# Runt-SMMHC FRET = inhibitors of human RUNX1 Runt domain binding to CBFb-SMMHC. actives 0.74% (n = 220,000). Cerulean-Runt/Venus-CBFb-SMMHC FRET ratio 530/480, 1 h. inhibition, % at 20 µM. Q01196+Q13951;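 active = mean inhibition across duplicate retests at 20 µM reaching about 50%, limit read from the data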;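 note: 0% = DMSO wells and 100% = wells with excess untagged CBFb-SMMHC; inhibitors lower the FRET ratio by blocking Runt binding to CBFb-SMMHC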
# Runt-CBFb FRET = blocks binding of human RUNX1 Runt domain to CBFb; Cerulean-Runt/Venus-CBFb FRET ratio 530/480, 1 h; Q01196+Q13951; actives 0.46% (n = 220,000); inhibition, % at 20 µM;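 active = inhibition over about 50% at 20 µM in the single-dose screen, limit read from the data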;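 note: 0% = DMSO wells and 100% = excess unlabeled CBFb competitor control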
#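 Assay system: Cerulean-Runt domain fusion protein, energy donor; Signal: fluorescence energy transfer, 422 nm excitation, 530/480 nm emission; Timing: 1 h compound exposure, room temperature; Control set: unlabeled CBFb; Medium: Tris buffer pH 7.5 with salts and BSA; Compound: single test concentration of 20 µM, 1% DMSO final; Probe or stimulus: Venus-CBFb 100 nM.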
# FAS-TE inh = blocks the thioesterase domain of human fatty acid synthase. inhibition, % at 15 µM. actives 0.67% (n = 360,000). recombinant FAS-TE, OMFH fluorogenic substrate, fluorescence endpoint;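 active = compounds whose normalised, plate-corrected inhibition of enzyme fluorescence in the single-dose primary screen is 50% or more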;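 note: 0% = DMSO with enzyme and 100% = substrate without enzyme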
# Runt-CBFb TRFRET = inhibitors of human RUNX1 Runt domain binding to CBFb | shares compounds with Runt-CBFb FRET | TR-FRET RUNX1 Runt domain-CBFb binding | inhibition, % at 20 µM | actives 20% (n = 480) | AID 1502; in the data active = inhibition above about 40%
# * = called active by the depositor; i = inactive; ? = inconclusive; . = not tested or not shown. An excerpt weighted towards active compounds, which were near 2.1% of everything screened.
SMILES,RanGTP-Imp inh,Calpain2 inh,Runt-SMMHC FRET,Runt-CBFb FRET,FAS-TE inh,Runt-CBFb TRFRET
CCOC(=O)c1ccc(NC(=O)c2cccc3c2C(=O)N(CC2CCCO2)C3)cc1 (stereo unspecified),3,.,.,.,-22,.
CCCc1cc(NCCCN(C)C)n2c(nc3ccccc32)c1C#N,?,.,.,.,-2,.
Cc1cccc2c3c([nH]c12)C(=O)CC(C)(C)S3,8,-86,22,9,0,.
COc1ccc(OC)c(NC(=O)CSc2nc(=O)n(CCN3CCOCC3)c3c2CCCC3)c1,-5,.,.,.,-5,.
CN(C)c1cccc(C(=O)OCc2cc(=O)oc3cc(O)ccc23)c1,?,-422,81*,85*,-13,52*
O=c1[nH]c(-c2ccccn2)nc2sc(-c3ccccc3)cc12,12,i,17,13,9,.
O=C(COC(=O)c1ccco1)Nc1ccccc1[N+](=O)[O-],4,-16,0,1,-3,.
O=C(COC(=O)CNC(=O)c1ccccc1)NCCCc1ccccc1,.,.,.,.,-4,.
O=C(NCCS(=O)(=O)N1CCN(Cc2ccccc2)CC1)c1ccc(F)cc1,-3,.,.,.,-6,.
COc1ccc(C(CNC(=O)CN(C)S(=O)(=O)c2ccc(C)cc2)N2CCCC2)cc1 (stereo unspecified),.,.,.,.,0,.
O=C(NCc1ccc(F)cc1)c1noc2c1CCCC2,-3,-1,-1,54*,-4,4
O=C(Cc1ccsc1)N1CCc2c([nH]c3ccccc23)C1c1ccccn1 (stereo unspecified),29*,-64,2,2,0,.
CCOC(=O)C1(Cc2ccc(OC)cc2)CCN(C(=O)c2cncs2)CC1,-2,-4,-5,54*,-11,34
C=CCc1cccc(/C=N/NC(=O)c2ccccc2OC)c1O,39*,43,2,2,31,.
Cc1oc(-c2ccccc2Cl)nc1CS(=O)CC(=O)NC1CC1 (stereo unspecified),-4,.,.,.,-8,.
O=C(NC1CCCCCC1)c1ccc[nH]c1=S,1,-17,60*,54*,0,-36
Cc1nc(NC(=O)COC(=O)CCc2ccccc2)c(Cl)cc1Cl,.,.,.,.,9,.
CS(=O)(=O)NCCCNc1ccc(C(F)(F)F)cc1[N+](=O)[O-],-1,8,-1,1,-5,.
Clc1ccc(-c2csc(NNC3=NCCCCC3)n2)cc1,-3,3,18,5,-6,.
Cc1cccc2sc(NC(=O)C3CCCO3)nc12 (stereo unspecified),3,-14,-5,-2,-4,.
CCOC(=O)c1c2ccc(OCC(=O)NN)cc2n2ccccc12,66*,i,86*,21,-7,.
COc1ccc2c(Cl)c(C(=O)NCCc3ccc(S(N)(=O)=O)cc3)sc2c1,-2,.,.,.,-4,.
COc1ccc(-c2nc3ccc(C(=O)NCC(OC)OC)cc3nc2-c2ccc(OC)c(OC)c2)cc1OC,1,.,.,.,-2,.
COc1cc(OC)cc(C(=O)/C=C2\Sc3ccccc3N2C)c1,2,24,48,57*,-6,6
c1ccc(-c2csc(NNC3=NCCCCC3)n2)cc1,-4,-3,52,51*,-5,44*
SMILES,RanGTP-Imp inh,Calpain2 inh,Runt-SMMHC FRET,Runt-CBFb FRET,FAS-TE inh,Runt-CBFb TRFRET
CC(=Nc1ccc(C)cc1)c1sc2ccccc2c1O,73*,18,51,-45,-16,.
O=[N+]([O-])c1ccc(C2CC(c3ccccc3)=Nc3ccccc3S2)cc1 (stereo unspecified),-2,11,-3,56*,13,20
CCOC(=O)c1c(NC(=S)Nc2ccc(F)cc2)sc2c1CCC2,5,-38,2,7,0,.
N#CC1(C#N)COC23CCCCC2C1(C#N)C(=N)O3 (stereo unspecified),31*,-48,80*,63*,-6,38
O=C(Nc1nc2c(s1)CN(Cc1ccccc1)CC2)c1cccc(S(=O)(=O)N2CCc3ccccc32)c1,140*,-90,-3,-6,-55,.
COc1ccc(CCNC(=O)C23CN(Cc4ccccc4)CC2C(c2cccc([N+](=O)[O-])c2)=NO3)cc1 (stereo unspecified),1,13,-2,2,38,.
Cc1cc2c(c(=O)n1CCc1ccccc1)C(c1ccco1)C(C#N)=C(N)O2 (stereo unspecified),11,16,.,62*,4,34
CC1=CC(c2ccc(Cl)cc2)n2nc(NS(=O)(=O)c3ccc(C)cc3)nc2N1 (stereo unspecified),?,i,.,36,-4,.
Cc1ccc(-c2csc(NCCn3c(C)nc4cc(C(F)(F)F)ccc43)n2)cc1,.,.,.,.,14,.
N#CC1=C2SCCN2C(=O)C(C#N)C12CCCCC2 (stereo unspecified),4,28,-3,56*,-8,1
CCNc1nc2c(c(=O)n(C)c(=O)n2C)n1CCCc1ccccc1,-3,.,.,.,-4,.
O=C(Nc1cccc(S(=O)(=O)NC2=NCCC2)c1)c1cc(=O)[nH]c2ccccc12,.,.,.,.,-7,.
Nc1nc(CSc2nnnn2-c2ccc(F)c(Cl)c2)nc(N2CCOCC2)n1,4,.,.,.,0,.
Cc1ccc2nc3c(cc2c1)c(NC(=O)c1ccccn1)nn3CC(C)C,116*,2,90*,53*,20,33
O=c1oc2c(-c3ccc([N+](=O)[O-])cc3)cc(O)cc2s1,7,0,4,56*,7,-8
COc1ccc(OCc2cc(C(=O)NCCN3CCCc4ccccc43)no2)c(Cl)c1,0,.,.,.,18,.
Cc1ccc(SCC(=O)OCC(=O)N(CC(C)C)c2c(N)n(Cc3ccccc3)c(=O)[nH]c2=O)c(C)c1,-1,.,.,.,-12,.
CCSc1nnc(NC(=O)C2CCCN(S(=O)(=O)c3cnc[nH]3)C2)s1 (stereo unspecified),-2,8,0,64*,-7,-10
Cc1ccc2nc3c(cc(C#N)c(=N)n3CC3CCCO3)c(=O)n2c1 (stereo unspecified),.,.,42,11,.,.
COC(=O)C1=C(C)NC2=C(C(=O)CC(C)(C)C2)C1c1ccsc1 (stereo unspecified),3,-125,20,7,-7,.
O=CN1N=C(c2ccccc2)CC1c1ccc(Cl)cc1 (stereo unspecified),-2,.,.,.,4,.
CCOc1ccc(NC(=O)CN(C)C(=O)c2cc([N+](=O)[O-])ccc2N2CCOCC2)cc1OCC,3,.,.,.,10,.
COc1cc(Cl)c(C)cc1NC(=S)NN,2,-10,30,51*,-2,16
CCCCCCc1cc2cc(C(=O)Nc3ccc(OC)cc3)c(=O)oc2cc1O,41*,-1,102,65*,-12,-12

# Screens (PubChem BioAssay)
